Key:
[1] = Body weight and side-effects in H1299 xenograft mice; format: in vivo; details: 6 mg/kg intraperitoneal; for body weight change: after 21 days of administration
How it was run: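 Female BALB/c nude mice, 5 weeks old, kept pathogen-free, received 1.4 × 10^6 NCI-H1299 cells subcutaneously. At about 75 mm3 tumours, mice were randomised (n = 5). Dosing was intraperitoneal at 6 mg/kg: vehicle (2% DMSO, 30% PEG-400, 68% ddH2O) or test compound daily for 21 days, doxorubicin every 3 days. Body weight was weighed every 3 days; mean ± SEM.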

[2] = In vitro liver microsome stability, human; format: in vitro ADME; details: human liver microsomes; mean ± SD (n = 5)
How it was run: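 Test compound at 20 μM final was incubated with 0.5 mg/mL human or mouse liver microsomes and NADPH in 0.1 M phosphate buffer for 30 min at 37°C. The reaction was quenched with 2 volumes of cold acetonitrile plus internal standard, held overnight at −20°C and centrifuged. Supernatant was analysed by UPLC-MS/MS. 6-Hydroxycoumarin was the positive control; a no-NADPH blank was the negative control.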

PDHK1 = PDHK1 (Homo sapiens, UniProt Q15118); test: In vitro PDHK activity assay; format: biochemical; details: read-out: Inhibition% at 10 µM, PDHK1, 10 µM; mean ± SD (n = 5)
Sequence of PDHK1 (Q15118 29-436): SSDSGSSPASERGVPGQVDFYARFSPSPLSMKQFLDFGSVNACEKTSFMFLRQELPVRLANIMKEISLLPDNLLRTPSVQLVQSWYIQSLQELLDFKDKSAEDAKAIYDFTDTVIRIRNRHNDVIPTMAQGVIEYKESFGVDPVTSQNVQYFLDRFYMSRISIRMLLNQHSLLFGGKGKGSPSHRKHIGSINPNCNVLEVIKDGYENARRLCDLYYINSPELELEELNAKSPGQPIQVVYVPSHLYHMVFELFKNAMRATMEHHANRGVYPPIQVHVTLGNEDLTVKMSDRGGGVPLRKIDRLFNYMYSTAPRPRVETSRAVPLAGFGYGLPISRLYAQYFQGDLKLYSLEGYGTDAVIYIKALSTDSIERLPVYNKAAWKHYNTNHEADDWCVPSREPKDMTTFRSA

Row | Compound | body weight change [1] | CLint [2] | other side-effects ([1]; 21 days) | inhibition at 10 µM (PDHK1)
1 | COc1cccc2c1C(=O)c1c(O)c3c(c(O)c1C2=O)C[C@@](O)(C(=O)CO)C[C@@H]3O[C@H]1C[C@H](N)[C@H](O)[C@H](C)O1 [DOX, doxorubicin, reference compound] | significant body weight loss | – | – | –
2 | CC(C)Oc1ccc(S(=O)(=O)c2ccc(Oc3cc(OCC(N)=O)c(C(=O)C(Cl)Cl)cc3[N+](=O)[O-])cc2)cc1 [Compound 32, 2-(2-(2,2-Dichloroacetyl)-5-(4-((4-isopropoxyphenyl)sulfonyl)phenoxy)-4-nitrophenoxy)acetamide] | decreased very little | 29.7 µL/min/mg | No other side-effects were observed | –
3 | O=C1c2ccccc2C(=O)c2c(Oc3ccc(C(=O)C(Cl)Cl)cc3[N+](=O)[O-])cccc21 [Compound 18, 1-(4-(2,2-Dichloroacetyl)-2-nitrophenoxy)anthracene-9,10-dione] | – | – | – | 26.5 to 30.1%
